Screens (PubChem BioAssay)
Hits are enriched below; roughly 10% of the tested compounds scored in any of these assays.
Diaph act CS: compounds boosting diaphorase resazurin reduction – biochemical, uHTS, resorufin fluorescence, counter-screen for diaphorase-coupled primary assays, primary screen; AID 1229, 2008; 0.005% of 190,000 active; Diaphorase/resazurin coupled assay, 16 min; stronger effect = higher value; 1 = vehicle wells, 0 = NADH-free wells; activation factor at 20 µM;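 active = diaphorase activity raised at least twofold by the compound at 20 µM; inactive = activation factor below 2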
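Material: bacterial diaphorase enzyme (C. kluyveri); amount: enzyme 0.07 U/mL final; reagent: NADH substrate 0.114 mM plus resazurin dye 0.1 mM, final; doses: single compound dose of 20 µM, 1% DMSO final; timing: 16 min enzyme reaction, ambient temperature; measured by: fluorescence of resorufin, 544 nm excitation, 590 nm emission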
WT yeast gro inh: growth inhibition of WT strain, primary screen, mitochondrial fusion inhibitor project, WT and mutant strains, chemical genetic. mitochondrial fusion phenotypic screen. inhibition, % at 10 µM. 2.1% of 190,000 active. AID 1362, 2008; in the data active = inhibition above about 58%; tested in S. cerevisiae
PMI act satM6P: human PMI activators, high substrate, primary screen, biochemical, fluorescence intensity, near-saturating mannose 6-phosphate. activation factor at 20 µM. 0.34% of 190,000 active. AID 1216, 2008. coupled PMI enzyme assay, resazurin fluorescence, 20 min; stronger effect = higher value; 1 = untreated enzyme, 0 = substrate-free blank. Mannose-6-phosphate isomerase (Homo sapiens), P34949;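 active = activation factor of 2 or more at 20 µM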
Target sequence (P34949 whole entry, looked up): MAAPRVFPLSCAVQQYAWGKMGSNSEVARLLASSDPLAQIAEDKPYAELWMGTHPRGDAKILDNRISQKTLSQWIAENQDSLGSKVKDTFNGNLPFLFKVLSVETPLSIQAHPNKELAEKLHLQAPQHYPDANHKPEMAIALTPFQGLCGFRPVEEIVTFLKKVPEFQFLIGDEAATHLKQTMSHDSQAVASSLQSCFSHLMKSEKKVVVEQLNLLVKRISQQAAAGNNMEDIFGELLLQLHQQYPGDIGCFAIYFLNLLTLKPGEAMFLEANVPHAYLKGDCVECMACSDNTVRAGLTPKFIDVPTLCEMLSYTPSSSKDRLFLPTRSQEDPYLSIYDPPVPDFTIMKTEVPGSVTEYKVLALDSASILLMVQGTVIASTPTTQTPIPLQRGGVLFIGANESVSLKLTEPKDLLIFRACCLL
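assay system = human phosphomannose isomerase with PGI, G6PDH, diaphorase coupling enzymes | quantity = 15 ng/mL PMI | incubation = enzyme reaction with compound 20 min at room temperature | medium = HEPES pH 7.4 buffer with MgCl2 and Tween-20 | compound dosing = one concentration, 20 µM, in 1% DMSO | measured by = Diaphorase-driven resazurin-to-resorufin fluorescence, excitation 544, emission 590 nm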
PMI activator: activators of human PMI, primary screen, biochemical, fluorescence intensity, near-Km mannose 6-phosphate | activation factor at 20 µM | 0.005% of 190,000 active | AID 1214, 2008 | Mannose-6-phosphate isomerase (Homo sapiens), P34949 | purified human PMI, coupled resazurin fluorescence, 20 min; stronger effect = higher value; 1 = vehicle control, 0 substrate-free wells;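 active = activation factor of 2 or more at 20 µM, relative to plate controls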
Lmaj promast: Leishmania major promastigote growth inhibition, primary screen | inhibition, % at 10 µM | 9% of 200,000 active | Leishmania major promastigotes, resazurin fluorescence viability | AID 1063, 2008; in the data active = inhibition above about 50%;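 note: promastigotes grown with compound for 44 hours at 28 °C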
* = called active by the depositor; . = no result shown.

SMILES	Diaph act CS	WT yeast gro inh	PMI act satM6P	PMI activator	Lmaj promast
c1ccc2c(c1)N1CCCN=C1N2CCN1CCCCC1	1	2	1.1	1.1	-3
Cc1ccccc1-n1c(SCC(=O)NC(N)=O)nc2sc(-c3ccccc3)cc2c1=O	0.8	12	0.9	0.9	61*
Cc1c2c(nc3ccccc13)CCC(C(C)(C)C)C2 (stereo not drawn)	1	68*	1.2	1.2	49
CCOC(=O)/C(C(C)=O)=C1\OC(=O)c2ccccc21	0.8	-13	0.9	1.1	0
Cc1ncsc1CCC(=O)N1CCCC(C(=O)c2ccc3c(c2)OCO3)C1 (stereo not drawn)	0.9	-24	0.9	0.9	-1
O=C(COC(=O)C1CC1)NCc1ccccc1Cl	0.9	-2	1	1	-1
CC(=O)Nc1nc(-c2cc([N+](=O)[O-])cs2)cs1	0.9	-7	1.1	1.1	75*
O=C(Nc1ccccc1)N1CC=C(c2ccccc2)CC1	0.8	8	1.4	1.2	81*
CC1CCN(CC(=O)Nc2cccc(C(=O)Nc3cccc(C(F)(F)F)c3)c2)CC1	0.9	15	0.9	0.9	82*
COc1ccc(/C=C2\SC(=O)N(CCNC(=O)C3CC4C=CC3C4)C2=O)cc1 (stereo not drawn)	0.8	-2	1	0.9	96*
Cc1nc(-c2ccccc2)cs1	1.1	-7	1.1	1.1	-9
O=C(N/N=C/c1ccc2cccc(OCc3ccccc3)c2n1)c1ccc(Br)cc1	0.7	11	0.9	0.9	75*
O=C1C(=O)N(CCc2c[nH]c3ccccc23)C(c2cccnc2)/C1=C(/O)c1ccccc1 (stereo not drawn)	1	-9	1	1.1	-11
COc1cc(/C=C/C(=O)c2ccc(NS(=O)(=O)c3ccc(C)cc3)cc2)cc(OC)c1O	0.7	7	0.6	0.8	82*
O=C(Cc1ccc(Cl)c(Cl)c1)Nc1ccc2[nH]c(=O)[nH]c2c1	1	-19	1	1	-14
CN(c1ccccc1)S(=O)(=O)c1ccc(NC(=O)c2ccc(-c3ccccc3)cc2)cc1	0.9	-9	0.9	0.9	97*
COc1ccc(Cl)cc1NC(=O)CCN1CCN(C)CC1	1	.	1.2	1.1	0
COc1ccc(CC2(CO)CCN(Cc3c(C)nn(C(C)C)c3C)CC2)cc1	0.8	-19	0.9	0.9	-3
CCNCc1cc(Br)c(OCC(=O)Nc2ccccc2)c(OC)c1	0.9	-23	1	1.1	101*
O=C(NCCc1c[nH]c2ccccc12)C(=O)NCC(c1ccco1)N1CCN(c2ccc(F)cc2)CC1 (stereo not drawn)	1.1	-1	1	1	-3
Cc1onc(-c2ccccc2Cl)c1C(=O)N1CCCCC1C(=O)O (stereo not drawn)	0.9	9	1	1	-2
CC(C)(C)CC(C)(C)NC(=O)Nc1cccc([N+](=O)[O-])c1	0.8	64*	1	1	11
N#CC1=C(N)C(C#N)(C#N)C(c2cccnc2)C2CCCC=C12 (stereo not drawn)	0.9	-2	0.5	0.9	33
Cc1cc2ccccc2n2c(SCC(=O)NCC3CCCO3)nnc12 (stereo not drawn)	0.9	0	0.9	0.9	-4
Cc1ccc(OCCn2c(NC(=O)c3ccco3)nc3ccccc32)cc1	0.8	-2	0.9	0.8	27
SMILES	Diaph act CS	WT yeast gro inh	PMI act satM6P	PMI activator	Lmaj promast
Cn1c(SCc2c(F)cccc2Cl)nc2c(c1=O)SCC2	0.9	66*	1.1	1	6
COC(=O)C1=C(O)C(C(=O)OC)C(c2ccc(C)cc2)C(C#N)(C#N)C1c1ccc(C)cc1 (stereo not drawn)	0.8	67*	1	1	61*
CCOC(=O)c1ccc(NC(=O)COc2ccccc2CNCCO)cc1	1	2	1	1	18
CCN(c1ccccc1)S(=O)(=O)c1ccc(F)cc1	0.9	10	0.9	0.8	4
Cc1ccc(-c2c[n+](CC(=O)OCc3ccccc3)c3n2CCC3)cc1	0.9	-13	1	1.1	-4
CCOCCOC(=O)c1cccc(NC(=O)OCC)c1	0.9	.	1	1	3
COC(=O)c1cc2c(-c3ccccc3)cc3ccccn3c-2c1C(=O)OC	0.7	25	1	0.9	88*
CCOC(=O)N/N=C/c1c(F)c(F)c(F)c(F)c1F	1	-10	1	1	65*
CN(C)CCCN(C(=O)c1ccco1)c1nc2ccc(Br)cc2s1	0.9	22	0.9	1	43
COc1ccc(/C=N/OCC(=O)N=Nc2c(O)[nH]c3ccc(Br)cc23)cc1OC	0.8	21	0.9	0.9	63*
CCCCn1c2c(c3ccccc31)CCc1nonc1-2	1.1	4	1	1	-8
CCOC(=O)C1(Cc2ccc(Cl)cc2)CCN(CCCn2cccn2)CC1	0.9	3	1	1	85*
O=C(Nc1cccc(F)c1)c1ccc(-c2ccccc2Cl)o1	0.9	77*	1	1	5
COc1ccc(C(=O)COC(=O)CNS(=O)(=O)c2ccc(C)cc2)cc1	0.9	-7	1	0.9	-7
O=C(O)/C=C/C(=O)Nc1ccc(OC(F)F)cc1	0.9	-12	1.1	1.2	-14
CCCCC(O)CN1CCC(c2ccccc2)CC1 (stereo not drawn)	0.9	-1	1	1	93*
CN1CCC(N(C)C(=O)c2cc(=O)c3ccccc3o2)CC1	0.9	13	1	1	-4
O=C(c1ccc(Cl)cc1)C1CCCN(Cc2cccn2-c2cccnc2)C1 (stereo not drawn)	.	18	.	.	87*
CN(C)CC1CCCCC1OC(=O)c1ccc(Cl)cc1Cl (stereo not drawn)	0.9	-5	1.1	1	2
C=CCc1cc(OC)ccc1OCC(O)CN1CCN(c2ccc(OC)cc2)CC1 (stereo not drawn)	0.9	7	1	0.9	16
CCOc1cc(C(N)=O)cc(Br)c1OCc1ccccc1	0.9	8	1.1	1	100*
CCCCC(=O)Nc1ccc(C(=O)Nc2nnc(COC)s2)cc1	0.8	-25	0.9	0.9	-3
COc1ccc(C2CC(c3cccs3)=NN2C(=S)Nc2ccccc2)cc1OC (stereo not drawn)	0.8	19	0.9	0.9	71*
